Results on 22 compounds are retold here after ChEMBL document CHEMBL3232936, “Synthesis, biological activity, distribution and membrane permeability of novel spiro-thiazines as potent neuroprotectors” (Eur J Med Chem, 2014).

The nature of series [1]: Partition coefficient, log D of the compound in n-octanol-buffer at pH 7.4 by isothermal saturation method. The class given is physicochemical. Summed up: (§1)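 Isothermal saturation method at 25 °C, partitioning between n-octanol or n-hexane and phosphate buffer pH 7.4 (KH2PO4, Na2HPO4, NaCl, NaN3). Compound concentrations measured spectrophotometrically against calibration curves; coefficient taken as the ratio of concentration in the organic phase to that in buffer.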

Series [2] is described as follows: Apparent permeability of the compound across phospholipid vesicle-based barrier. The settings on record: not told. In kind it is physicochemical. Summed up: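 Phospholipid vesicle-based barrier from egg phosphatidylcholine liposomes (6% w/v in phosphate buffer with 10% v/v ethanol), extruded onto 0.65 µm mixed cellulose ester filter inserts (0.33 cm²). Donor: compound in pH 7.4 phosphate buffer; acceptor: same buffer. Room temperature, no agitation, 12–24 h, inserts moved to fresh buffer. UV-absorbance read-out; Papp from steady-state flux under sink conditions; at least triplicate, mean ± SD.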

Series [3] has as its system Brain. In words: Inhibition of glutamate-induced [45Ca2+] uptake in synaptosomes in rat brain cortex assessed as biological activity coefficients (K43/21) after 5 mins by scintillation counting relative to control. Further details: concentration or dose not given beside the values. The class given is functional, subcellular. Summed up:
(§2)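 Synaptosomal P2 fraction from brain cortex of 8–11-day-old rats, suspended in buffer A (132 mM NaCl, 5 mM KCl, 5 mM HEPES, pH 7.4) and kept at 0 °C. Glutamate-stimulated 45Ca2+ uptake with test compound, 5 min at 37 °C. Stopped by GF/B filtration, three washes with cold buffer B (145 mM KCl, 10 mM Tris, 5 mM Trilon B), scintillation counting. Initial screen at 100 µM; concentration dependence followed when inhibition reached 50% or more. MK-801 positive control.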

Series [4] in a line: Partition coefficient, log D of the compound in hexane-buffer at pH 7.4 by isothermal saturation method. The class given is physicochemical. Summed up:
as §1

The subject of series [5] is Brain. In words: Inhibition of glutamate-induced [45Ca2+] uptake in synaptosomes in rat brain cortex after 5 mins by scintillation counting. The class given is functional, subcellular. The essentials:
as §2

The structures appear in SMILES notation.

One may read the logD as the decadic logarithm of the distribution of all forms, ionised or not, between an organic phase and buffer at a given pH. Broadly, the Papp is a coefficient for how fast a substance crosses the barrier. Turning to `Fc1ccc(NC2=NCCC3(CCCCC3)S2)cc1Cl`, the logD in series [1] stood at 2.03; in series [4], 0.95. For the same compound, in series [2], the Papp came to 7.36 ×10⁻⁶ cm/s. Further, the Activity in series [3] was found to be 81.5%.

The IC50 is the point on the concentration scale where inhibition reaches its midpoint. With `Cc1cccc(C(C)C)c1NC1=NCCC2(CCCCC2)S1`, the logD is 2.36 in series [1] and 1.5 in series [4]. In series [5], this compound returned an IC50 of 20.9 µM. For the same compound, the Papp in series [2] was 9.04 ×10⁻⁶ cm/s. Moreover, in series [3], the Activity was determined as 5.4%.

`CC(C)c1ccc(NC2=NCCC3(CCCCC3)S2)cc1`: the logD was determined as 1.57 in series [1] and 1.45 in series [4]. The compound also registered an IC50 in series [5] of 6.2 µM. In addition, the Papp in series [2] stood at 15.7 ×10⁻⁶ cm/s. For the same compound, the Activity in series [3] was found to be 0%.

`CNC1=NCCC2(CCCCC2)S1`: the logD in series [1] amounted to 0.88; in series [4], 0.91. The Papp in series [2] was 2.7 ×10⁻⁶ cm/s. Moreover, the Activity in series [3] came to 134%.

In series [1], `Oc1ccc(NC2=NCCC3(CCCCC3)S2)cc1` gave a logD of 1.96. For the same compound, the Papp in series [2] came out at 1.72 ×10⁻⁶ cm/s. Moreover, the Activity in series [3] came to 73.5%.

On to `Cc1cc(C)c(NC2=NCCC3(CCCCC3)S2)c(C)c1`, for which the logD was 2.05 in series [1] and 1.48 in series [4]. In addition, the IC50 in series [5] was 9.3 µM. Further, the Papp in series [2] was determined as 11.3 ×10⁻⁶ cm/s. Also, in series [3], the Activity worked out at 2.6%.

Regarding `CC(=O)c1cccc(NC2=NCCC3(CCCCC3)S2)c1`, the results for the logD in series [1] and in series [4] were 2.37 and 1.31, respectively. The Papp in series [2] amounted to 74.7 ×10⁻⁶ cm/s. Also, the Activity in series [3] turned out to be 67.3%.

As for `c1ccc(NC2=NCCC3(CCCCC3)S2)cc1`, the logD in series [1] was found to be 1.02; in series [4] it was 1.69. In series [5], this compound showed an IC50 of 63.1 µM. The Papp in series [2] was 1.81 ×10⁻⁶ cm/s. The Activity in series [3] is 33.2%.

For the compound `Cc1ccc(NC2=NCCC3(CCCCC3)S2)cc1`, the logD in series [1] amounted to 1.56; in series [4], 1.48. In addition, in series [5], the IC50 was found to be 31.6 µM. Moreover, the Papp in series [2] came to 5.67 ×10⁻⁶ cm/s. In addition, the Activity in series [3] was found to be 20.4%.

On to `NC1=NCCC2(CCCCC2)S1`, for which the logD is 1.57 in series [1] and 1.22 in series [4]. The Papp in series [2] came out at 7.33 ×10⁻⁶ cm/s. Further, the Activity in series [3] worked out at 91.4%.

Turning to `CCNC1=NCCC2(CCCCC2)S1`, the logD stood at 1.38 in series [1] and 0.72 in series [4]. In series [2], the Papp is 8.78 ×10⁻⁶ cm/s. Besides, the Activity in series [3] was 65.3%.

For the compound `CCc1ccc(NC2=NCCC3(CCCCC3)S2)cc1`, the results for the logD in series [1] and in series [4] were 2.31 and 1.75, respectively. Besides, 11.7 µM corresponded to half-maximal inhibition in series [5] (IC50). Moreover, the Papp in series [2] was 41 ×10⁻⁶ cm/s. Moreover, the Activity in series [3] was found to be 0%.

For the compound `O=C(NC1=NCCC2(CCCCC2)S1)c1ccccc1`, the logD in series [1] was found to be 1.55; in series [4], 1.51. Besides, the Papp in series [2] turned out to be 3.18 ×10⁻⁶ cm/s. In series [3], the Activity came out at 78.1%.

Regarding `CCc1cccc(CC)c1NC1=NCCC2(CCCCC2)S1`, the logD in series [1] amounted to 1.88; in series [4], 1.28. 7.9 µM corresponded to half-maximal inhibition in series [5] (IC50). Besides, the Papp in series [2] stood at 21.6 ×10⁻⁶ cm/s. Moreover, in series [3], the Activity is 3.5%.

For `Nc1ccc(NC2=NCCC3(CCCCC3)S2)cc1`, the logD in series [1] is 1.88; in series [4], -0.52. The Papp in series [2] was 2.04 ×10⁻⁶ cm/s. In addition, in series [3], the Activity was 115%.

Take `Clc1ccc(NC2=NCCC3(CCCCC3)S2)cc1Cl`: the logD in series [1] was 2.45; in series [4] it was 1.24. Further, the Papp in series [2] stood at 3.1 ×10⁻⁶ cm/s. Also, the Activity in series [3] was 76.9%.

For the compound `CC(=O)c1ccc(NC2=NCCC3(CCCCC3)S2)cc1`, the logD is 1.97 in series [1] and 1.88 in series [4]. Moreover, half-maximal inhibition in series [5] (IC50) required 81.3 µM. For the same compound, the Papp in series [2] worked out at 2.55 ×10⁻⁶ cm/s. For the same compound, in series [3], the Activity came to 45.1%.

For `COc1ccc(NC2=NCCC3(CCCCC3)S2)cc1`, the logD in series [1] was determined as 0.8; in series [4] it was 1.45. The compound also showed an IC50 in series [5] of 85.1 µM. Also, the Papp in series [2] is 1.11 ×10⁻⁶ cm/s. Further, in series [3], the Activity amounted to 45.7%.

For `Clc1ccc(NC2=NCCC3(CCCCC3)S2)cc1`, the logD in series [1] came to 2.5; in series [4], 1.34. The same compound yielded an IC50 in series [5] of 35.5 µM. In addition, the Papp in series [2] came out at 27.8 ×10⁻⁶ cm/s. Moreover, the Activity in series [3] was 12.7%.

With `Brc1ccc(NC2=NCCC3(CCCCC3)S2)cc1`, the logD is 2.53 in series [1] and 1.36 in series [4]. In series [2], the Papp worked out at 90.3 ×10⁻⁶ cm/s. Moreover, in series [3], the Activity was determined as 56.5%.

For `FC(F)(F)c1ccc(NC2=NCCC3(CCCCC3)S2)cc1`, the logD amounted to 2.18 in series [1] and 1.31 in series [4]. For the same compound, half-maximal inhibition in series [5] (IC50) required 77.6 µM. For the same compound, in series [2], the Papp was 3.06 ×10⁻⁶ cm/s. The Activity in series [3] is 42.1%.

Take `Cc1ccc(NC2=NCCC3(CCCCC3)S2)cc1Cl`: the logD in series [1] is 2.44; in series [4] it was 0.91. For the same compound, in series [5], the IC50 is 89.1 µM. The Papp in series [2] was 23.9 ×10⁻⁶ cm/s. Also, the Activity in series [3] is 45.9%.
